# In the library only some 2.7% were active in any assay of this set; here they are far more common.
# PAFAH1B2 inh: PAFAH1B2 (human) inhibition; recombinant PAFAH1B2, FP-rhodamine activity probe, fluorescence polarization; inhibition, % at 3.39 µM; hit rate 1.2% among 340,000; AID 492953;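 active = inhibition above the mean of all tested compounds plus 3 SD, cut at about 24% in these data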;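 note: 0% = enzyme with DMSO and 100% = wells lacking PAFAH1B2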
# PAFAH1B3 inh: inhibitors of human PAFAH1B3. recombinant PAFAH1B3, FP-rhodamine probe, fluorescence polarization. Q15102. inhibition, % at 3.39 µM. hit rate 0.28% among 340,000;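 active = inhibition above the screen-wide average of all tested compounds plus 3 SD, cut at about 25% in these data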;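 note: 0% = enzyme with DMSO only and 100% = wells lacking PAFAH1B3 protein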
# PAFAH2 FP inh: PAFAH2 (human) inhibition | Q99487 | recombinant PAFAH2, FP-rhodamine activity probe, fluorescence polarization | inhibition, % at 3.39 µM | hit rate 0.99% among 340,000 | AID 492956;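 active = inhibition above the mean over all tested compounds plus 3 SD, cut at about 30% in these data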;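 note: inhibitors block probe labeling of enzyme so polarization drops; 0% = enzyme with DMSO and 100% = wells lacking PAFAH2 protein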
# ARFGAP1 inh: rat ARFGAP1 inhibition; hit rate 0.26% among 360,000; Q62848; inhibition, % at 16.5 µM; Arfgap1-stimulated ARF1 GTP hydrolysis, GDP FP detection; AID 651572;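 active = inhibition above a per-plate limit, mean inhibition of low control wells plus 3 SD, cut at about 25% in these data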;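 note: 0% = DMSO wells with enzyme and 100% = wells lacking Arfgap1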
# Target sequence (Q62848 1-136 limits assumed): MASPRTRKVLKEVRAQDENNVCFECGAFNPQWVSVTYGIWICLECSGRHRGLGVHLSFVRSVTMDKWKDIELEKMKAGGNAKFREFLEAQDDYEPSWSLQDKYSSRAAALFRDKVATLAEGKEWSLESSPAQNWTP
#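 Material: truncated rat Arfgap1 GAP domain; Incubation: compound-enzyme preincubation 20 min, reaction 120 min, detection 60 min, 25 °C; Read-out: percent inhibition of Arfgap1-stimulated GTP hydrolysis; Technique: FP, GDP Alexa 633 tracer displaced from anti-GDP antibody, 620/688 nm; Controls: No-Arfgap1 wells (100%) versus DMSO full-reaction wells (0%); Replication: single well per compound.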
# pPAFAH FP inh: pPAFAH (human) enzyme inhibition | inhibition, % at 3.39 µM | hit rate 1.5% among 330,000 | Q13093 | recombinant pPAFAH, FP-rhodamine probe fluorescence polarization;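 active = inhibition above the mean inhibition across the screen plus 3 SD, cut at about 25% in these data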;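 note: inhibitors block binding of the rhodamine activity-based probe so polarization drops; 0% = enzyme with DMSO and 100% = wells lacking pPAFAH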
# ASAP1 inh: ASAP1 ArfGAP inhibition; Q9ULH1; ASAP1-stimulated ARF1 GTP hydrolysis, GDP FP detection; inhibition, % at 16.5 µM; hit rate 0.19% among 360,000; AID 624377; in the data active = inhibition above about 25%;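 note: 0% = vehicle with enzyme and substrate and 100% = no enzyme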
# Target sequence (Q9ULH1 325-724 limits assumed): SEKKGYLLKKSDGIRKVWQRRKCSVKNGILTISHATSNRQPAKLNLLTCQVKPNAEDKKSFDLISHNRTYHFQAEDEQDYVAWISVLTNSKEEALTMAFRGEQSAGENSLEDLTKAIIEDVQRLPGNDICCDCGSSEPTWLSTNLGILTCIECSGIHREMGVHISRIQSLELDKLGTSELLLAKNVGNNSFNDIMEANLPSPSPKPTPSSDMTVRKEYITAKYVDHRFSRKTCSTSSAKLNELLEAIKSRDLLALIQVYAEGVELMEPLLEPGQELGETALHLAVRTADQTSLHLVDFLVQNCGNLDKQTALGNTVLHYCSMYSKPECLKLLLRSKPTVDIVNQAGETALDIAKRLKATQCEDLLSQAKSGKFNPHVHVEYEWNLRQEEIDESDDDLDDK
# PAFAH1B3 conf FP: PAFAH1B3 (human) inhibition, confirmed | inhibition, % at 3.39 µM | hit rate 30% among 390 | shares compounds with PAFAH1B3 inh | recombinant PAFAH1B3, FP-Rh activity-based probe, fluorescence polarization;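 active = average inhibition over triplicate runs above the hit cutoff set in the earlier primary screen, cut at about 25% in these data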;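 note: 0% = enzyme with DMSO and 100% = wells lacking PAFAH1B3 protein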
# ASAP1 GAP conf: ASAP1 inhibition confirmed; AID 624431; inhibition, % at 16.5 µM; hit rate 37% among 620; ASAP1-stimulated Arf1 GTPase, GDP fluorescence polarization; shares compounds with ASAP1 inh;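 active = mean inhibition over triplicates exceeds the hit threshold derived for the earlier primary screening run, cut at about 25% in these data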
# ARFGAP1 confirm: confirmation of rat ARFGAP1 inhibitors; shares compounds with ARFGAP1 inh; ARFGAP1-stimulated ARF1 GTP hydrolysis, GDP tracer FP; inhibition, % at 16.5 µM; hit rate 30% among 890; AID 651608;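 active = average inhibition over triplicates above the hit cutoff set in the earlier primary screen, cut at about 25% in these data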;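 note: 0% = Arfgap1 plus ARF1-GTP with DMSO and 100% = wells lacking Arfgap1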
# * = called active by the depositor; x = no result given.
SMILES,PAFAH1B2 inh,PAFAH1B3 inh,PAFAH2 FP inh,ARFGAP1 inh,pPAFAH FP inh,ASAP1 inh,PAFAH1B3 conf FP,others
COc1ccc(S(=O)(=O)NCc2cccnc2)cc1OC,4,12,-4,-6,1,8,x,
O=C(C(=O)N1CCC(CNC(=O)c2cccs2)CC1)c1cc2ccccc2o1,x,x,x,2,x,-8,x,
O=C1c2ccccc2C(=O)c2c(O)c(O)cc(O)c21,16,40*,19,0,47*,1,29*,
COc1ccc(Cl)c(-c2cc(C(=O)Nc3ccc(C)c(NS(C)(=O)=O)c3)[nH]n2)c1,x,x,x,11,x,26*,x,ASAP1 GAP conf=10
COC(=O)[C@]12C[C@H](CC(=O)N3CCSCC3)C(=O)N(CCC3=CCCCC3)C1=C[C@H](C(C)(C)C)O[C@@H]2C,x,x,x,-9,x,-3,x,
CC(=O)c1ccc(NC(=O)COC(=O)Cc2ccsc2)cc1,3,8,17,6,10,-14,x,
O=[N+]([O-])c1ccccc1OCCOc1ccccc1[N+](=O)[O-],-2,-13,-5,35*,1,81*,x,ASAP1 GAP conf=102*
Cc1cc(C)n2c(SCC(O)=C(C#N)c3nc4ccccc4[nH]3)nnc2n1,2,3,3,-4,x,1,x,
CC(=O)N(/N=C1\Sc2ccccc2C1=O)c1cccc(C)c1,7,42*,7,7,-6,6,54*,
COc1cc(/C=C2/C(=O)NN(c3ccc(C)c(Cl)c3)C2=O)cc([N+](=O)[O-])c1O,21,21,25,-11,x,-2,x,
COc1cc(Cl)c(NC2=CC(=O)C(=O)c3ccccc32)c(OC)c1,15,35*,13,28*,6,2,29*,ARFGAP1 confirm=-1
CCC(/C=C1\Sc2ccc(OC)cc2N1CCO)=C\c1sc2ccc(OC)cc2[n+]1CCO,-199,-313,-233,42*,-66,32*,x,ASAP1 GAP conf=35*;ARFGAP1 confirm=25*
O=C(CCl)Nc1c(C(=O)Nc2ccc3c(c2)OCCO3)oc2ccccc12,1,26*,6,-1,14,4,30*,
CN=CC1=C(O)c2ccccc2C1=O,1,5,-2,1,4,-5,x,
CCCCn1c(=O)[nH]c(=O)c2c1nc(-c1ccccc1F)n2Cc1ccccc1OC,2,4,7,7,13,-1,x,
COc1cc(C(=O)N/N=C/c2ccc3c(c2)c2ccccc2n3C)ccc1O,14,41*,-19,5,x,5,16,
O=S(=O)(Nc1c(S(=O)(=O)c2ccccc2)c2nc3ccccc3nc2n1C1CCCCC1)c1ccccc1,21,60*,10,11,20,16,9,
O=C(N[C@H](Cc1ccccc1)C(=O)N1CCCN(Cc2ccccc2F)CC1)[C@H]1O[C@@H](n2ccc(=O)[nH]c2=O)[C@H](O)[C@@H]1O,x,x,x,5,x,6,x,
C=CCN=C1NC(c2ccc(C(F)(F)F)cc2)C(C(=O)OC)=C(C)N1C (stereo not drawn),x,x,x,-8,x,-13,x,
COC(=O)c1ccc(C(c2c(C)[nH][nH]c2=O)c2c(C)[nH][nH]c2=O)cc1,1,3,5,2,-2,3,x,
COc1ccc(N/N=C(\C#N)C(=N)N2CCCCC2)cc1,3,9,-4,9,11,-8,x,
N#Cc1c(-c2ccc(Cl)cc2)ccn2nc(C3CCCCC3)nc12,-4,7,3,0,3,27*,x,ASAP1 GAP conf=5
CC1(C)C=C2C(=NN(c3ccccc3)C(N)=C2C#N)CO1,12,44*,4,9,8,26*,51*,ASAP1 GAP conf=8
NNc1nccc(Nc2ccccc2C(=O)O)n1,18,28*,25,-7,9,-1,12,
On1nnc2c3ccccc3c3ccccc3c21,10,38*,3,-9,3,16,42*,
SMILES,PAFAH1B2 inh,PAFAH1B3 inh,PAFAH2 FP inh,ARFGAP1 inh,pPAFAH FP inh,ASAP1 inh,PAFAH1B3 conf FP,others
O=C(Nc1ccc2oc(-c3cccnc3)nc2c1)c1ccc2c(c1)OCCO2,0,-4,5,42*,15,27*,x,ASAP1 GAP conf=38*;ARFGAP1 confirm=114*
CCN(CC)c1ccc(C(=C2C=CC(=[N+](CC)CC)C=C2)c2ccc(S(=O)(=O)O)cc2S(=O)(=O)[O-])cc1,9,14,18,121*,x,119*,x,ASAP1 GAP conf=118*;ARFGAP1 confirm=132*
COC(=O)c1cc2c(c3c4cc(F)ccc4n(S(=O)(=O)c4ccccc4)c13)C(=O)N(Cc1ccccc1)C2,x,x,x,-4,x,3,x,
CC1CCN(C(=O)CNS(=O)(=O)c2ccc(Br)s2)CC1,23,1,14,14,9,-3,x,
O=C(COC(=O)c1cccnc1Cl)Nc1ncc(Cl)cc1Cl,6,0,9,3,4,9,x,
Cc1cc(C(=O)N/N=C/c2cc(N=Nc3ccccc3)ccc2O)n[nH]1,6,29*,-17,x,14,x,18,
Cc1noc(C)c1S(=O)(=O)N1CCCc2nc(-c3ccccc3)ccc21,x,x,x,-3,x,-11,x,
N#CC(C#N)=C1C=C2C=C(N3CCOCC3)CCC2CC1 (stereo not drawn),18,34*,27,-6,x,8,14,
COc1ccc(C(=O)c2[nH]c(N)c(C(=O)c3c[nH]c4ccccc34)c2-c2ccc(OC)cc2)cc1,x,x,x,-6,x,3,x,
COc1cc2c(=O)[nH]c3cc([N+](=O)[O-])ccc3c2cc1[N+](=O)[O-],x,x,x,10,x,2,x,
COc1ccc(S(=O)(=O)/N=C2\C=C(Nc3ccc(O)cc3)C(=O)c3ccccc32)cc1,25*,70*,43*,20,26*,38*,x,ASAP1 GAP conf=25*
c1cc2c3c(cccc3c1)NC(c1ccc3c(c1)OCO3)N2,13,28*,14,4,0,2,10,
Cc1ccc(NC(=O)c2ccc(NCc3ccco3)c([N+](=O)[O-])c2)cc1Cl,-2,2,-1,11,3,26*,x,ASAP1 GAP conf=29*
CC(=O)Nc1ccc(NC(=O)CSc2ccc(-c3ccc(-n4ccnc4)cc3)nn2)cc1,-3,-1,2,25*,2,66*,x,ASAP1 GAP conf=71*;ARFGAP1 confirm=72*
O=C(COC(=O)C12CC3CC(CC(Br)(C3)C1)C2)N1CCOCC1,6,7,1,5,5,-2,x,
O=[N+]([O-])c1ccc(N/N=C/c2ccccc2O)cc1,9,26*,6,20,9,19,15,
Cc1ccccc1S(=O)(=O)N1CCCc2nc(-c3ccccc3)ccc21,x,x,x,-7,x,-1,x,

# Assay outcomes deposited in PubChem BioAssay by The Scripps Research Institute Molecular Screening Center.
